STAT1 activator: STAT1 signaling activators, primary screen, cell-based, HTS, luciferase reporter | NIH 3T3 STAT1-luciferase reporter, IFN-gamma, luminescence; 100% = IFN-gamma alone, no compound | activation (% of control), % at 5.5 µM | hit rate 2.6% among 200,000 | AID 932, 2007;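 active means activation above the screen-wide mean activation plus 3 SD, cut at about 130% in these data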
APP 5'UTR act: activators of APP 5'UTR luciferase reporter, primary screen, SH-SY5Y cells. SH-SY5Y APP 5'UTR luciferase reporter, luminescence; zero percent = DMSO vehicle wells. activation, % at 2 µM. hit rate 1% among 190,000;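 active means activation above a set limit, based on mean plus 3 SD of controls, cut at about 140% in these data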
FLuc act counter: FLuc activators, initial screening, artefact control for FLuc-dependent activation tests, biochemical, ATPlite luminescence; activation factor at 10 µM; 200,000 tested, under 10 active; ATPlite luciferase biochemical, 10 min; 0 = ATP-free wells, 1 = DMSO control;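 active means luciferase activation factor, scaled between plate controls, of at least 2 with compound at 10 µM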
Target sequence (P08659 whole entry, looked up): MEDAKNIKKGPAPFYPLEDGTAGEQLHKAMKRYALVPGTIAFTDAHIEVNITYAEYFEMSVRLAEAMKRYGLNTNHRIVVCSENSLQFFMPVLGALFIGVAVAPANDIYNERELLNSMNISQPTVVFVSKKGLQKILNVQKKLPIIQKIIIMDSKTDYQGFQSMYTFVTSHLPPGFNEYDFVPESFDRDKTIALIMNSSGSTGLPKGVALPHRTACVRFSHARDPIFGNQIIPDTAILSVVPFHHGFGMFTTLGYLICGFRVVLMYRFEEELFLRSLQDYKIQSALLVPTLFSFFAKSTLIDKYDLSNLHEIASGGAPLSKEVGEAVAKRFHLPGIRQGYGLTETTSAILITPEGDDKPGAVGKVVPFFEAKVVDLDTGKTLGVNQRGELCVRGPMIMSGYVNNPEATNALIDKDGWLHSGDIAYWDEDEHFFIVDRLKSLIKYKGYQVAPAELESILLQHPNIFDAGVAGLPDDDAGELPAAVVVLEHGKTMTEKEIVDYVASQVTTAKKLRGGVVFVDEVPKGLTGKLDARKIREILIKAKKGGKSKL
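Assay system: Luciferase/luciferin reagent mix; Medium: PBS as buffer for the ATP substrate; Dosing: test compounds dosed from 2 mM stocks in 100% DMSO; Times: 10 min, room temperature; Signal: luminescence from luciferase reaction; Read-out: luciferase activation; Controls: No-ATP low control, compound-free enzyme-plus-ATP high control.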
NF-kB neuron act: activators of NF-kB expression in neurons, primary screen, cell-based, HTS; human neuronal cells, NF-kB reporter expression; stronger effect = higher value; fold change at 12.5 µM; hit rate 1.6% among 190,000; in the data active means fold change above about 3.3
FLuc inh counter: firefly luciferase enzyme inhibitors, primary screen, artefact control for luciferase-based inhibitor screens, biochemical, luminescence, ATPLite. Luciferin 4-monooxygenase (Photinus pyralis), P08659. 10 min. inhibition, % at 10 µM. hit rate 1.5% among 200,000;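 active means inhibition above about 50% when tested at 10 µM, limit read from the data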
Hits are given with their value; n = inactive; x = no result given. Rows were chosen to be rich in hits. Some 4.3% of all compounds tested hit in one or more screens of this group.

SMILES	STAT1 activator	APP 5'UTR act	FLuc act counter	NF-kB neuron act	FLuc inh counter
Fc1ccc(NC(=S)N/N=C/c2ccc(F)c(F)c2)c(F)c1	n	n	n	n	n
COc1cc(C2C(C#N)=C(N)Oc3cc(N(C)C)ccc32)cc2c1OCO2 (stereo unspecified)	n	n	n	4.8	n
COC(=O)c1cn[nH]c1NC(=S)Nc1ccc(Cl)c(Cl)c1	145	222	n	n	n
O=C(Nc1ccc(-c2cn3ccsc3n2)cc1)C1CC1	n	n	n	n	87
COc1cccc(CNc2cnc3ccccc3c2)c1O	n	n	n	7.6	n
COc1ccc(/C(N)=N/OC(=O)c2ccco2)cc1	n	182	n	n	68
Nc1ccc2oc(-c3cccs3)nc2c1	149	n	n	n	n
O=C(NC(=S)NCc1ccc(-c2nc3ccccc3s2)cc1)c1ccco1	n	n	n	n	n
CCCCC(=O)N/N=C/c1sccc1C	n	n	n	n	n
CC1C=CCC2C(=O)N(c3cc(Cl)ccc3O)C(=O)C12 (stereo unspecified)	n	n	n	n	n
CCN(CC)C(=O)COc1ccc(-c2nnc(N3CCCCC3)c3ccccc23)cc1	n	n	n	n	n
CC1=NN(C(=O)CSCc2ccccc2)C(O)(c2ccccc2)C1 (stereo unspecified)	n	n	n	n	n
COc1ccc(-c2cnnc(N/N=C/c3ccc(O)c(O)c3)n2)cc1	n	n	n	n	85
Cc1ccc(C(=O)Nc2ccc(Cl)cc2C)c(Cl)c1	n	n	n	n	75.7
O=C(Nc1nnc(C2CCCCC2)s1)c1ccco1	130	n	n	n	n
N=c1occ(C(=O)c2cc(F)ccc2O)cc1C(=O)NC1CCCCC1	n	n	n	n	n
CC(=Nc1cccc(C)c1)c1sc2ccccc2c1O	169.8	137.3	n	6.01	n
c1ccc(COn2nnc3ccccc32)c(COn2nnc3ccccc32)c1	n	n	n	n	n
CCOc1ccc(C(C)=O)cc1CN1C(=O)NC2(CCCCCCC2)C1=O	n	n	n	n	n
COCCn1c(N)c(Sc2ccc([N+](=O)[O-])cc2)c(=O)[nH]c1=O	n	n	n	n	n
Cc1nn(C(=O)c2ccco2)c(C)c1Br	n	n	n	n	n
Cc1ccc2oc(-c3ccc(NC(=O)c4cccnc4)cc3)nc2c1	144	225	n	n	n
NS(=O)(=O)c1ccc(N/N=C/c2ccc3c(c2)OCO3)c([N+](=O)[O-])c1	n	n	n	n	n
Cc1cc(OCC(=O)Nc2ccc(S(=O)(=O)NC3=NCCCCC3)cc2)c(C(C)C)cc1Cl	n	n	n	n	n
CCc1ccccc1NC(=O)N1CCC(NC(=O)C(Cc2ccccc2)NC(C)=O)CC1 (stereo unspecified)	n	n	n	n	n
SMILES	STAT1 activator	APP 5'UTR act	FLuc act counter	NF-kB neuron act	FLuc inh counter
Cc1ccc(-c2cc(-c3ccccc3[N+](=O)[O-])[nH]n2)c(O)c1	n	n	n	4	n
CCN(CC)S(=O)(=O)c1cc(C(=O)NC2CCCCC2)ccc1C	129	n	n	n	n
O=C(c1cccc([N+](=O)[O-])c1)c1cc2ccccc2o1	n	n	n	n	n
CCOC(=O)c1sc(/N=C/c2ccc(O)cc2O)cc1C	n	n	n	n	86.1
O=C(CCNc1ccc(Cl)cc1)c1cccs1	130.4	n	n	n	n
CN(C)c1ccc(N=Nc2ccccc2C(=O)OCC(=O)N(C)c2ccccc2)cc1	n	n	n	n	65
Cc1ccc(C#N)c(SCC(=O)Nc2nccs2)n1	n	175	n	n	n
CC(C)(C)/C(COc1ccccc1[N+](=O)[O-])=N/O	n	n	n	n	n
Cc1ccc(-n2nnc(-c3cc4ccccc4nc3Cl)n2)cc1	n	n	n	n	n
O=c1[nH]c2ccccc2cc1-c1nnn(-c2ccc(F)cc2)n1	n	n	n	n	65
Cc1nn(-c2ccccc2)c(N)c1N=Nc1ccc2ccccc2c1	140	n	n	3.9	n
Cc1cc(C)n(-c2nnc(NC(C)(C)C)nn2)n1	n	n	n	n	53
O=C1[C@H]2[C@@H](C(=O)N1c1cccc3ccccc13)C1(C(=O)c3ccccc3C1=O)N1CCC[C@@H]21	n	n	n	3.4	n
COC(=O)c1ccc(OCC(=O)c2ccccc2)cc1	139	n	n	4.1	n
Cc1c(C#N)c(O)n(C)c(=O)c1N=Nc1ccc(S(N)(=O)=O)cc1	141	n	n	n	n
O=C(/C=C\Nc1ccccn1)c1ccccc1	n	156.7	n	3.5	88.7
CC1(C(=O)OCC(=O)c2c[nH]c3ccccc23)CC1(Cl)Cl (stereo unspecified)	138	145	n	n	n
O=c1c(-c2nc3ccccc3s2)cccn1Cc1ccc(Cl)c(Cl)c1	n	n	n	3.5	n
N/C(=N\OC(=O)c1ccco1)c1ccccc1	143	142	n	n	58
CCOC(=O)Cc1csc(NC(=O)c2csc3c2CCCC3)n1	n	n	n	n	n
CCOc1ccc(NS(=O)(=O)c2cc(NC(=O)c3cccc(C)c3)ccc2Cl)cc1	n	n	n	n	n
COc1ccc(-c2cnnc(N/N=C/c3ccc(C)o3)n2)cc1	n	n	n	n	n
CCOc1ccc(-c2cn3ccccc3n2)cc1[N+](=O)[O-]	n	n	n	n	78
CS(=O)(=O)N1CCC(C(=O)N2CCN(c3ccc(F)cc3)CC2)CC1	n	n	n	n	n
Cc1ccc(NC(=O)c2cc(C)n(-c3cccc(C)c3)c2C)cc1	n	n	n	n	74
SMILES	STAT1 activator	APP 5'UTR act	FLuc act counter	NF-kB neuron act	FLuc inh counter
COc1ccc(-n2c(C)cc(C(=O)Cn3nc(C(=O)O)c4ccccc4c3=O)c2C)cc1	n	n	n	n	n
O=c1c2c(nc3nc(NCc4cccc(Cl)c4)[nH]n13)CCC2	n	n	n	n	n
C/C(CC(=O)Nc1ccc(F)cc1)=N\NC(=O)c1ccccn1	n	n	n	n	n
CC(C)c1onc(C(=O)NCc2ccccc2)c1[N+](=O)[O-]	n	n	n	n	n
O=C(O)c1ccccc1-c1csc(-c2ccccc2)n1	n	n	n	n	n
COc1ccccc1NC(=S)N/N=C/c1cccc(C)c1	n	n	n	n	n
Cc1nonc1C(=O)N/N=C/c1ccncc1	140	n	n	n	n
Cc1ccc(C(=O)O/N=C(\N)c2ccc(Br)cc2)cc1	137	n	n	3.8	n
O=Nc1ccc(NOC(=O)c2ccccc2Br)cc1	n	n	n	n	77
COc1ccc(C(=O)Nc2nc3ccccc3[nH]2)cc1OC	129	n	n	n	n
O=[N+]([O-])c1ccc2nc(-c3ccccc3[N+](=O)[O-])[nH]c2c1	n	n	n	n	n
COc1ccc(-c2coc3cc(O)ccc3c2=O)cc1O	n	n	n	n	54

Screening data (PubChem)
